Published values gathered from unrelated publications.
Lines come from different studies, so protocols differ.
Target: Casein kinase II subunit alpha' (CSNK2A2, Homo sapiens, UniProt P19784)

The inhibition of `C#Cc1n[nH]c2c(-c3cn([C@@H](C)c4ccccn4)c(=O)[nH]c3=O)cc(F)cc12` is reported as 3.3% (enzyme activity, inhibitor; 0.1 µM).
`Cn1cc(-c2cccc(N3CCc4c(sc5c4CC(C)(C)C5)C3=O)c2CO)cc(Nc2ccncn2)c1=O` has an inhibition of 4% (enzyme activity, inhibitor; 1 µM).
`C#Cc1n[nH]c2c(-c3cn([C@@H](C)c4ccccc4)c(=O)[nH]c3=O)cc(F)cc12` has an inhibition of 1.5% (enzyme activity, inhibitor; 0.1 µM).
With `Cn1cncc1[C@@](O)(COc1ccc(C#N)cc1-c1ccc(OC(F)(F)F)cc1)c1ccc(C#N)cc1` the remaining binding was 100% (cell-free assay, competition with immobilised ligand; 1 µM).
`O=c1[nH]c2ccccc2n1C1CCN(Cc2ccc(-c3[nH]c4cc5ncnc5cc4nc3-c3ccccc3)cc2)CC1` gave a remaining signal of 101% (cell-free assay; 0.5 µM).
For `Cn1cc(-c2cc(F)cc(N3CCn4c(cc5c4CCCC5)C3=O)c2CO)cc(Nc2ccc(N3CCN(C4COC4)CC3)cn2)c1=O`, the inhibition was 1% (enzyme activity, inhibitor; 0.1 µM).
`Cc1nn(C)cc1-c1nc2c(N3CCN(Cc4ccc(Cl)cc4)CC3)c(Cl)cnc2[nH]1` gave a remaining binding of 67% (binding, competition with immobilised ligand; 1 µM).
`COc1ncccc1-c1cnn2ccc(N3CCN(C(=O)OC(C)C)CC3)nc12` has a remaining binding of 62% (binding, competition with immobilised ligand; 1 µM).
With `Nc1ncc(-c2nc(N3CCOCC3)nc(N3CCOCC3)n2)c(C(F)F)n1` the remaining binding was 69% (binding, competition with immobilised ligand; 10 µM).
For `CN[C@@H]1C[C@H]2O[C@@](C)([C@@H]1OC)n1c3ccccc3c3c4c(c5c6ccccc6n2c5c31)C(=O)NC4`, the activity vs control was 66.6% (enzyme activity, inhibitor; 0.5 µM).
